Measurements from ChEMBL document CHEMBL3745659, “Synthesis and Characterization of 4,11-Diaminoanthra[2,3-b]furan-5,10-diones: Tumor Cell Apoptosis through tNOX-Modulated NAD(+)/NADH Ratio and SIRT1” (J Med Chem, 2015).
Active and inactive are the calls of the source. No cut-off for these calls is given here.

What was measured:
[1] = target: T1, Ecto-NOX disulfide-thiol exchanger 2 (Homo sapiens) (UniProt Q16206); assay: Inhibition of tNOX in human AGS cells assessed as reduction in cell migration; format: cell-based
T1 sequence (whole entry): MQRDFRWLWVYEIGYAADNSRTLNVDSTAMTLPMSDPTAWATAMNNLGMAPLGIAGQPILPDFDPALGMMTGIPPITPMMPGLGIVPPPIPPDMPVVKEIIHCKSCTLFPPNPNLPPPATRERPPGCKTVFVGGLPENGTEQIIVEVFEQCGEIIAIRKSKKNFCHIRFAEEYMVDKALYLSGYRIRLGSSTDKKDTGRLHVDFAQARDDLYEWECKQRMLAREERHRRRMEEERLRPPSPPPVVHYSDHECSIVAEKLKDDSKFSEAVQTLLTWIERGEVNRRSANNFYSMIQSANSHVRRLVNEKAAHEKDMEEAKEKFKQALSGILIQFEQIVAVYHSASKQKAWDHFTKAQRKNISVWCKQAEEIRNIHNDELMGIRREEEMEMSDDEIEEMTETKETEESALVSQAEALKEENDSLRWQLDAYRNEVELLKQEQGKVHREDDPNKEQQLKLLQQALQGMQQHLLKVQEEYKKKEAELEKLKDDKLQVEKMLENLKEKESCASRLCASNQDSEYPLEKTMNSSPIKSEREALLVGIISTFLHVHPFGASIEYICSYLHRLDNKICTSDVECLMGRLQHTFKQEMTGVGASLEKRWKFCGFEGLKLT

[2] = Antiproliferative activity against human HCT116 cells after 72 hrs by MTT assay; format: functional, cell-based; conditions: HCT-116, 72 h
K562 [3] = assay: Antiproliferative activity against human K562 cells after 72 hrs by MTT assay; format: functional, cell-based; conditions: K562, 72 h
[4] = Antiproliferative activity against human K562/4 cells after 72 hrs by MTT assay; format: functional, cell-based; conditions: K562/4, 72 h
[5] = Drug uptake in human K562/4 cells at 3 uM incubated for 2 hrs by flow cytometric analysis; format: ADME, cell-based; conditions: k562/4, 2 h
Method in brief: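 K562 and K562/4 cells incubated 2 h with 3 µM compound; uptake measured by flow cytometry as ratios (arbitrary units) of mean fluorescence channels of the histograms; verapamil (10 µM), a Pgp transport blocker, added 30 min before compound where used.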

AGS [6] = assay: Induction of apoptosis in human AGS cells assessed as necrotic cells at 0.05 uM after 24 hrs by annexin V-FITC staining-based flow cytometric analysis (Rvb=0.9%); format: functional
Method in brief: (§1)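 AGS cells exposed to compound for 24 h; Annexin V-FITC staining and flow cytometry used to give percentage of apoptotic cells; mean ± S.E. from at least three independent experiments.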

AGS [7] = assay: Induction of apoptosis in human AGS cells assessed as necrotic cells at 0.1 uM after 24 hrs by annexin V-FITC staining-based flow cytometric analysis (Rvb=0.9%); format: functional; method in brief: as §1
AGS [8] = assay: Induction of apoptosis in human AGS cells assessed as necrotic cells at 1 uM after 24 hrs by annexin V-FITC staining-based flow cytometric analysis (Rvb=0.9%); format: functional; method in brief: as §1
AGS [9] = assay: Induction of apoptosis in human AGS cells assessed as late apoptotic cells at 0.1 uM after 24 hrs by annexin V-FITC staining-based flow cytometric analysis (Rvb=0.3%); format: functional; method in brief: as §1
AGS [10] = assay: Induction of apoptosis in human AGS cells assessed as viable cells at 0.05 uM after 24 hrs by annexin V-FITC staining-based flow cytometric analysis (Rvb=91.5%); format: functional; conditions: read-out: Activity; method in brief: as §1
AGS [11] = assay: Induction of apoptosis in human AGS cells assessed as viable cells at 0.1 uM after 24 hrs by annexin V-FITC staining-based flow cytometric analysis (Rvb=91.5%); format: functional; conditions: read-out: Activity; method in brief: as §1
AGS [12] = assay: Upregulation of phosphorylated p53 level in human AGS cells at 1 and 5 uM after 24 hrs by Western blot analysis; format: functional, cell-based
AGS [13] = assay: Increase in intracellular NAD+/NADH ratio in human AGS cells at 5 uM incubated for 5 mins; format: functional, cell-based
Calf thymus DNA = assay: Binding affinity to calf thymus double stranded DNA by spectrophotometric titration method; format: nucleic-acid assay; conditions: Bos taurus
Method in brief: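 Absorption spectra of compound recorded while double-stranded DNA concentration was increased (spectrophotometric titration); extinction at absorption maxima 540 and 585 nm and band shift followed.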

K562 [14] = assay: Resistance index, ratio of IC50 for human K562/4 cells to IC50 for human K562 cells; format: functional
[15] = target: T2, NAD-dependent protein deacetylase sirtuin-1 (Homo sapiens) (UniProt Q96EB6); assay: Inhibition of human recombinant SIRT1 deacetylase activity using Arg-His-Lys-Lys(epsilon-acetyl)-AMC as substrate at 5 uM incubated for 45 mins by fluorescence analysis
T2 sequence (whole entry): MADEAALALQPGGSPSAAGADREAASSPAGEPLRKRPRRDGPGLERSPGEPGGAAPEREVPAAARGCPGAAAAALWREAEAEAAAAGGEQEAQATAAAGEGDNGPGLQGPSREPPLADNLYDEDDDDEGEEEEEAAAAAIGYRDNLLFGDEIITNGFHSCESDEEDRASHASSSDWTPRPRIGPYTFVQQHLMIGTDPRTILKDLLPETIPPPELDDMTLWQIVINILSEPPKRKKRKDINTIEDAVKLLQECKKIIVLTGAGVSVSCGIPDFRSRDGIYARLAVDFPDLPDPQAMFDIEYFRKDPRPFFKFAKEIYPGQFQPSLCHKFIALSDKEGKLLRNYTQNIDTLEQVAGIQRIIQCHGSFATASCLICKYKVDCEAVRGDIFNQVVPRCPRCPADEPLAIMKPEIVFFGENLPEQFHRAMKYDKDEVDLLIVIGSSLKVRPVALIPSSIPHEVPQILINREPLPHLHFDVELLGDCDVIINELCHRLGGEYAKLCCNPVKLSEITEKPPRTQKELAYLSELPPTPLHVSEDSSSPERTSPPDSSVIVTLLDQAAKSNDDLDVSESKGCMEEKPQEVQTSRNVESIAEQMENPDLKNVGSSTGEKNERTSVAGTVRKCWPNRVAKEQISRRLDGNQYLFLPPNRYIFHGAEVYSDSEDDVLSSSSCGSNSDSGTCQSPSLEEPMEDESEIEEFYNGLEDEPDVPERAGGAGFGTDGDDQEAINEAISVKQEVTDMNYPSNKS

AGS [16] = assay: […] in human AGS cells assessed as downregulation of N-Cad after 24 hrs by Western blot analysis; format: functional, cell-based
[17] = Antiproliferative activity against mouse NIH/3T3 cells after 48 hrs by cell impedance based study; conditions: NIH3T3, 48 h
L1210 = assay: Antiproliferative activity against mouse L1210 cells after 72 hrs by MTT assay; conditions: L1210, 72 h
[18] = target: DNA topoisomerase 2-alpha (Homo sapiens) (UniProt P11388); assay: Inhibition of Top2 (unknown origin)-mediated relaxation of pBR322 DNA at 0.1 to 2.5 uM incubated for 30 mins by ethidium bromide staining-based gel electrophoresis assay
Chain of DNA topoisomerase 2-alpha (Homo sapiens) (P11388 whole entry): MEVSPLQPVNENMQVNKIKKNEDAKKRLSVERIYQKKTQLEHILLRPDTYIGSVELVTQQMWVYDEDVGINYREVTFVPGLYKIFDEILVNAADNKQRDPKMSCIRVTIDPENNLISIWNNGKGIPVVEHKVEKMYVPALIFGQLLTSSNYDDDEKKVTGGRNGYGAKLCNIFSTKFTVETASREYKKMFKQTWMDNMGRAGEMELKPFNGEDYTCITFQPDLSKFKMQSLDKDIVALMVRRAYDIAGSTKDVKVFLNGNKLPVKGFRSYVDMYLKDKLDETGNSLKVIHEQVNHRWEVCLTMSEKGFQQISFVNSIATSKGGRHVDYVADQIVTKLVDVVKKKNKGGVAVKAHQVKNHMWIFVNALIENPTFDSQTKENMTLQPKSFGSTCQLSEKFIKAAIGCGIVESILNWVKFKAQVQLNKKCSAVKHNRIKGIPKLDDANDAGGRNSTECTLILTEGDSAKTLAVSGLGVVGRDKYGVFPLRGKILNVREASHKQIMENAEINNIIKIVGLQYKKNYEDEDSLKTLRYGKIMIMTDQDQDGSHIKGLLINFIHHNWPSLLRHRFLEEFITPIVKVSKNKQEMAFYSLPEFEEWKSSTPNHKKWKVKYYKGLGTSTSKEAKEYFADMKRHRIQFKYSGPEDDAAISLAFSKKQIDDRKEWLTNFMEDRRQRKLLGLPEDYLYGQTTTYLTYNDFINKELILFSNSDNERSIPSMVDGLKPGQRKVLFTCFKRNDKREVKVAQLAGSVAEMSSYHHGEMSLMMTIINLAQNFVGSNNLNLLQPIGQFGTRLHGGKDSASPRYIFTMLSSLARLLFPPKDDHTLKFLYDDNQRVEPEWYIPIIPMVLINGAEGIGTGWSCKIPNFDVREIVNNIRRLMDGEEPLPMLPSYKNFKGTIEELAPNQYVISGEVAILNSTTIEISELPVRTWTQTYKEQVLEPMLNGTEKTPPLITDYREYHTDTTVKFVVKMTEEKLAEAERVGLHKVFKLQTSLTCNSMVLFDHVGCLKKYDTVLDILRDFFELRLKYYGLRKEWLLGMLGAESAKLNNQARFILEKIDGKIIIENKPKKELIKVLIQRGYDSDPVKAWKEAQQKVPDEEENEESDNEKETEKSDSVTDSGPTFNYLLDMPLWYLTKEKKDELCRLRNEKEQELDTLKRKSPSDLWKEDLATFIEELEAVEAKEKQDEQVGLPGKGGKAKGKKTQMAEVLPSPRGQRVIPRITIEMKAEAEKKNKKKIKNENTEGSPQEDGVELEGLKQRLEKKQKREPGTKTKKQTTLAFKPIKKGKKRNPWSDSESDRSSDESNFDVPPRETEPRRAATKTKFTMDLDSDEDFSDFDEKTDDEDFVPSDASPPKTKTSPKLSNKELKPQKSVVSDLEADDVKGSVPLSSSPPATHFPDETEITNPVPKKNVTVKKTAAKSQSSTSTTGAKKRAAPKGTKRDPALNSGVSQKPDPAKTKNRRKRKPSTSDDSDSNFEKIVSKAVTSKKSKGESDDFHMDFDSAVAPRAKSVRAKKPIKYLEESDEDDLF

inhibition [1]: Active | IC50 (K562 [3]): 210 nM | Drug uptake [5]: Active | Ka (Calf thymus DNA): 2.5 ×10⁶ /M | inhibition [15]: Active | IC50 (L1210): 100 nM | inhibition [18]: Active
SMILES: CNCCNc1c2c(c(NCCNC)c3occc13)C(=O)c1ccccc1C2=O
IC50 [2]: 100 nM | IC50 [4]: 150 nM | Activity (AGS [6]): 7.5% | Activity (AGS [7]): 10.2% | Activity (AGS [8]): 15.4% | Activity (AGS [9]): 1.5% | viability at 0.05 µM (AGS [10]): 78.9% | viability at 0.1 µM (AGS [11]): 63.2% | Activity (AGS [12]): Active | Activity (AGS [13]): inactive | Ratio IC50 (K562 [14]): 0.71 | Activity (AGS [16]): Active | IC50 [17]: 230 nM
